Data reported in ChEMBL document CHEMBL4038350 (J Med Chem, 2017).
Non-standard residues stand in square brackets, D forms with d. Residues, ends and D or L forms follow the SMILES beside them.

What was measured:
Type in all cases: functional, cell-based
[1] = biological target: T1, Melanocortin receptor 3 (Mus musculus, UniProt P33033); assay: Agonist activity at mouse melanocortin receptor 3 expressed in HEK293 cells assessed as increase in cAMP accumulation after 2 hrs by AlphaScreen assay
[2] = biological target: Melanocyte-stimulating hormone receptor (Mus musculus, UniProt Q01727); assay: Agonist activity at mouse melanocortin receptor 1 expressed in HEK293 cells assessed as increase in cAMP accumulation after 2 hrs by AlphaScreen assay
Summary of the method: (§1)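 Donor beads and biotin-cAMP in lysis buffer followed for 2 h. The AlphaScreen signal was read. EC50 came from nonlinear least-squares fits, duplicates, at least three independent experiments.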

[3] = biological target: T1, Melanocortin receptor 3; assay: Antagonist activity at mouse melanocortin receptor 3 expressed in HEK293 cells assessed as inhibition of NDP-MSH-induced cAMP accumulation after 2 hrs by AlphaScreen assay; details: read-out: pA2 (converted)
[4] = biological target: Melanocortin receptor 5 (Mus musculus) (UniProt P41149); assay: Inverse agonist activity at mouse melanocortin receptor 5 expressed in HEK293 cells assessed as decrease in cAMP accumulation at 110 nM after 2 hrs by AlphaScreen assay relative to control; set-up: scale not given: the % may be the effect or the level left
Summary of the method: (§2)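 In mouse MC5R-HEK293 cells, cAMP was measured by AlphaScreen after 2 h peptide exposure (10−4 to 10−13 M) at room temperature. Each replicate was normalized to its signal at 10−10 M. For sigmoidal curves, percent inverse agonism was the change from basal to the high-concentration plateau. Apparent potency was taken as the curve inflection point. Three independent experiments were run.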

[5] = biological target: T2, Melanocortin receptor 4 (Mus musculus, UniProt P56450); assay: Agonist activity at mouse melanocortin receptor 4 expressed in HEK293 cells assessed as increase in cAMP accumulation after 2 hrs by AlphaScreen assay
[6] = biological target: Melanocortin receptor 5 (Mus musculus, UniProt P41149); assay: Agonist activity at mouse melanocortin receptor 5 expressed in HEK293 cells assessed as increase in cAMP accumulation after 2 hrs by AlphaScreen assay; summary of the method: as §1
[7] = biological target: T2, Melanocortin receptor 4; assay: Antagonist activity at mouse melanocortin receptor 4 expressed in HEK293 cells assessed as inhibition of NDP-MSH-induced cAMP accumulation after 2 hrs by AlphaScreen assay; details: read-out: pA2 (converted)
[8] = biological target: Melanocortin receptor 5 (Mus musculus) (UniProt P41149); assay: Agonist activity at mouse melanocortin receptor 5 expressed in HEK293 cells assessed as increase in cAMP accumulation at 100 uM after 2 hrs by AlphaScreen assay relative to control
Summary of the method: (§3)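 Cyclic peptides were dissolved in DMSO. Receptor-expressing HEK293 cells in IBMX-containing stimulation buffer (pH 7.4) were stimulated for 2 h at room temperature. cAMP was then detected by competitive AlphaScreen after a 2 h lysis/bead step. […] Values come from at least three independent experiments.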

[9] = biological target: Melanocortin receptor 3 (Mus musculus) (UniProt P33033); assay: Agonist activity at mouse melanocortin receptor 3 expressed in HEK293 cells assessed as increase in cAMP accumulation at 100 uM after 2 hrs by AlphaScreen assay relative to control; summary of the method: as §3
[10] = biological target: Melanocyte-stimulating hormone receptor (Mus musculus) (UniProt Q01727); assay: Agonist activity at mouse melanocortin receptor 1 expressed in HEK293 cells assessed as increase in cAMP accumulation at 100 uM after 2 hrs by AlphaScreen assay relative to control; summary of the method: as §3
[11] = biological target: Melanocortin receptor 5 (Mus musculus) (UniProt P41149); assay: Inverse agonist activity at mouse melanocortin receptor 5 expressed in HEK293 cells assessed as decrease in cAMP accumulation at 700 nM after 2 hrs by AlphaScreen assay relative to control; set-up: scale not given: the % may be the effect or the level left; summary of the method: as §2
[12] = biological target: Melanocortin receptor 4 (Mus musculus) (UniProt P56450); assay: Agonist activity at mouse melanocortin receptor 4 expressed in HEK293 cells assessed as increase in cAMP accumulation at 100 uM after 2 hrs by AlphaScreen assay; summary of the method: as §3
[13] = biological target: Melanocortin receptor 5 (Mus musculus) (UniProt P41149); assay: Inverse agonist activity at mouse melanocortin receptor 5 expressed in HEK293 cells assessed as decrease in cAMP accumulation at 10 nM after 2 hrs by AlphaScreen assay relative to control; set-up: scale not given: the % may be the effect or the level left; summary of the method: as §2

Chain of Melanocortin receptor 5 (Mus musculus) (P41149 whole entry): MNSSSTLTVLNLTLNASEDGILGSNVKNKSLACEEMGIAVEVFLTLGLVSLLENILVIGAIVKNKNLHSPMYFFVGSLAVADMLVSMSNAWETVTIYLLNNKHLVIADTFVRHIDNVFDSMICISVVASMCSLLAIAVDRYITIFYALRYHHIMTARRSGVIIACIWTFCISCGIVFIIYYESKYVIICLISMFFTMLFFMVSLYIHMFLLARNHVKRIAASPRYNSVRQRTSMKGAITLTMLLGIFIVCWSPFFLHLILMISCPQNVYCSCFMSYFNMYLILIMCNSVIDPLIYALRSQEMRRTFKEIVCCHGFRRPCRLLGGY
Chain of Melanocortin receptor 5 (P41149 whole entry): as above
T2 sequence (P56450 whole entry): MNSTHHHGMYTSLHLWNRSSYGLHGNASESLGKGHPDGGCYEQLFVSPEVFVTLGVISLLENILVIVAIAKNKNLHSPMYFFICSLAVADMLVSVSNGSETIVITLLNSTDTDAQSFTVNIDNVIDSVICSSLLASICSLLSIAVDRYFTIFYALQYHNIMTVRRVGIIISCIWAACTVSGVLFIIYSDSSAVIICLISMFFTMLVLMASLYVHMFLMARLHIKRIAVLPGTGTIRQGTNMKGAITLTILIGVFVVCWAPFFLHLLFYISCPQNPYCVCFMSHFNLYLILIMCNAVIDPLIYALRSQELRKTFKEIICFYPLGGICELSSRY
Chain of Melanocyte-stimulating hormone receptor (Mus musculus) (Q01727 whole entry, looked up): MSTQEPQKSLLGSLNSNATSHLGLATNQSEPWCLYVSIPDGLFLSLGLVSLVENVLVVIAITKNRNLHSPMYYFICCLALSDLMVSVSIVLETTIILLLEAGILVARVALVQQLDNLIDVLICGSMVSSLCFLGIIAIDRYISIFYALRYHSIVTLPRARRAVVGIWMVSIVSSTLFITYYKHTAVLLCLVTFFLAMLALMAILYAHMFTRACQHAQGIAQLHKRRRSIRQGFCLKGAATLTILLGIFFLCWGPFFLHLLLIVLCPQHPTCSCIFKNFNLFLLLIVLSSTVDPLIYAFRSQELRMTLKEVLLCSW
Chain of Melanocyte-stimulating hormone receptor (Q01727 whole entry): as the sequence (Q01727 whole entry, looked up) above
T1 sequence (P33033 whole entry): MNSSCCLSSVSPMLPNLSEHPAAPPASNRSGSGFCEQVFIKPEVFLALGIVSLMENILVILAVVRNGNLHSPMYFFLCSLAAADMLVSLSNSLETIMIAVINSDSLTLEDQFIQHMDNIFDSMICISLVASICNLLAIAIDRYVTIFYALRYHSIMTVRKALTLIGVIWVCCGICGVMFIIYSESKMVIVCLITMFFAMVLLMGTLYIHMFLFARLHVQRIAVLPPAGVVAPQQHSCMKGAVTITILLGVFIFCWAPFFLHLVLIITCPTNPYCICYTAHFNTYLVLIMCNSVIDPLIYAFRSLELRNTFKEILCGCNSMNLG
Chain of Melanocortin receptor 3 (Mus musculus) (P33033 whole entry): as above
Chain of Melanocortin receptor 4 (Mus musculus) (P56450 whole entry): as the sequence (P56450 whole entry) above

SMILES | EC50 [1] [µM] | EC50 [2] [µM] | Kb [3] [µM] | Activity [4] [%] | EC50 [5] [µM] | EC50 [6] [µM] | Kb [7] [µM] | Activity [8] [%] | Activity [9] [%] | Activity [10] [%] | Activity [11] [%] | Activity [12] [%] | Activity [13] [%]
C[C@@H]1NC(=O)[C@@H](CN)NC(=O)[C@H](Cc2ccccc2)NC(=O)[C@H](Cc2ccccc2)NC(=O)[C@H](CCCNC(=N)N)NC(=O)[C@@H]2CCCN2C(=O)[C@H]2CCCN2C(=O)[C@H](Cc2ccccc2)NC1=O | > 100 | > 100 | 0.2 | 10 |  |  |  |  |  |  |  |  | 
C[C@@H]1NC(=O)[C@H](Cc2ccccc2)NC(=O)[C@H](Cc2ccccc2)NC(=O)[C@H](Cc2ccccc2)NC(=O)[C@H](CCCNC(=N)N)NC(=O)[C@@H]2CCCN2C(=O)[C@H]2CCCN2C(=O)[C@H](Cc2ccccc2)NC1=O | > 100 | > 100 | > 3.16 |  | > 100 | > 100 | 0.234 |  |  |  |  |  | 
CC[C@@H]1NC(=O)[C@H](Cc2ccccc2)NC(=O)[C@H](Cc2ccccc2)NC(=O)[C@H](CCCNC(=N)N)NC(=O)[C@@H]2CCCN2C(=O)[C@H]2CCCN2C(=O)[C@H](Cc2ccccc2)NC(=O)[C@H](C)NC1=O |  | > 100 |  |  | > 100 |  |  |  |  |  |  |  | 
N=C(N)NCCC[C@@H]1NC(=O)[C@@H]2CCCN2C(=O)[C@H]2CCCN2C(=O)[C@H](Cc2ccccc2)NC(=O)[C@H](CCCCN)NC(=O)[C@H](CC(N)=O)NC(=O)[C@H](Cc2ccccc2)NC(=O)[C@H](Cc2ccccc2)NC1=O |  |  | > 3.16 |  | > 100 |  | 0.776 | 45 | 45 | 60 |  |  | 
C[C@@H]1NC(=O)[C@H](CCC(=O)O)NC(=O)[C@H](Cc2ccccc2)NC(=O)[C@H](Cc2ccccc2)NC(=O)[C@H](CCCNC(=N)N)NC(=O)[C@@H]2CCCN2C(=O)[C@H]2CCCN2C(=O)[C@H](Cc2ccccc2)NC1=O | > 100 | 20.5 | > 3.16 |  | > 100 |  | 0.1 |  |  |  | 10 |  | 
CC(C)C[C@@H]1NC(=O)[C@H](Cc2ccccc2)NC(=O)[C@H](Cc2ccccc2)NC(=O)[C@H](CCCNC(=N)N)NC(=O)[C@@H]2CCCN2C(=O)[C@H]2CCCN2C(=O)[C@H](Cc2ccccc2)NC(=O)[C@H](C)NC1=O (cyclo(RFFLAF[dP]P)) | > 100 | > 100 | 2 | 20 | > 100 |  | 0.0457 |  |  |  |  |  | 
CC(C)C[C@@H]1NC(=O)[C@H](CC(N)=O)NC(=O)[C@H](Cc2ccccc2)NC(=O)[C@H](Cc2ccccc2)NC(=O)[C@H](CCCNC(=N)N)NC(=O)[C@@H]2CCCN2C(=O)[C@H]2CCCN2C(=O)[C@H](Cc2ccccc2)NC1=O |  |  | > 3.16 |  |  | > 100 | 0.661 |  | 25 | 80 |  | 25 | 
C[C@@H]1NC(=O)[C@H](Cc2c[nH]cn2)NC(=O)[C@H](Cc2ccccc2)NC(=O)[C@H](Cc2ccccc2)NC(=O)[C@H](CCCNC(=N)N)NC(=O)[C@@H]2CCCN2C(=O)[C@H]2CCCN2C(=O)[C@H](Cc2ccccc2)NC1=O | > 100 | > 100 | 0.347 |  | > 100 |  |  |  |  |  |  |  | 15
N=C(N)NCCC[C@@H]1NC(=O)[C@@H]2CCCN2C(=O)[C@H]2CCCN2C(=O)[C@H](Cc2ccccc2)NC(=O)[C@H](CCC(=O)O)NC(=O)[C@H](CC(N)=O)NC(=O)[C@H](Cc2ccccc2)NC(=O)[C@H](Cc2ccccc2)NC1=O (cyclo(RFFNEF[dP]P)) | > 100 |  | > 3.16 |  | > 100 | > 100 | > 3.16 |  |  | 60 |  |  | 
